Several values for one entry are separate records, joined by “and”; a condition that tells them apart may be missing. Equal values may be shown once.
Tested on: Fibroblast
Assay: Multiplex assay against human fibroblast
Assay type: toxicity, cell-based
In short: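 At seeding, live cells were stained with Hoechst33342, BioTracker Green Microtubule Cytoskeleton Dye, MitoTracker Red and Annexin V Alexa Fluor 680. After compound addition they were imaged on a CQ1 microscope at 37°C and 5% CO2, and CellPathfinder machine-learning gating sorted them into Hoechst high-intensity objects or normal cells, with normal cells further split into healthy, pyknosed or fragmented nuclei and pyknosed cells into mitotic or apoptotic. Tubulin, mitochondrial-mass and membrane-permeability phenotypes are given as per cents of cells with healthy nuclei.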

[1] = 12 h, 1 µM, compound concentration 1 uM, replicate 1
[2] = 12 h, 1 µM, compound concentration 1 uM, replicate 2
[3] = 12 h, 10 µM, compound concentration 10 uM, replicate 1
[4] = 12 h, 10 µM, compound concentration 10 uM, replicate 2
[5] = 24 h, 1 µM, compound concentration 1 uM, replicate 1
[6] = 24 h, 1 µM, compound concentration 1 uM, replicate 2
[7] = 24 h, 10 µM, compound concentration 10 uM, replicate 1
[8] = 24 h, 10 µM, compound concentration 10 uM, replicate 2
[9] = 48 h, 1 µM, compound concentration 1 uM, replicate 1
[10] = 48 h, 1 µM, compound concentration 1 uM, replicate 2
[11] = 48 h, 10 µM, compound concentration 10 uM, replicate 1
[12] = 48 h, 10 µM, compound concentration 10 uM, replicate 2

For `CS(=O)(=O)N1CCCC(NC(=O)[C@H](CCC2CCCCC2)NC(=O)c2ccc(CNc3ncnc4c3nnn4-c3ccccc3)cc2)C1` (stereo not given in full) [SR-301], the “Population Apoptotic (%)” value [1] was 58% and 60% and 56%, the “Population Fragmented Nuclei (%)” value [1] was 22% and 18% and 20% and the “Population Healthy Nuclei (%)” value [1] was 31% and 27% and 35%. For the same compound, the “Population Hoechst High Intensity Objects (%)” value [1] was 21% and 15% and 12%, the “Population Membrane Permeable-Phenotype (%)” value [1] was 16% and 32% and 28% and the “Population Mitochondria Different-Phenotype (%)” value [1] was 13% and 12% and 26%. For the same compound, the “Population Mitotic Cells (%)” value [1] was 41% and 39% and 43%, the “Population Normal (%)” value [1] was 78% and 84% and 87% and the “Population Pyknosed Nuclei (%)” value [1] was 46% and 53% and 44%. For the same compound, the “Population Tubulin-Different-Phenotype (%)” value [1] was 47% and 61% and 57%, the “Total Cell Count” value [1] was 146 and 134 and the “Population Apoptotic (%)” value [2] was 25% and 63% and 33%. For the same compound, the “Population Fragmented Nuclei (%)” value [2] was 14% and 11% and 7%, the “Population Healthy Nuclei (%)” value [2] was 81% and 70% and 89% and the “Population Mitochondria Different-Phenotype (%)” value [2] was 20% and 14% and 10%. The “Population Mitotic Cells (%)” value [2] was 75% and 36% and 66%, the “Population Normal (%)” value [2] was 80% and 86% and 94% and the “Population Tubulin-Different-Phenotype (%)” value [2] was 21% and 19% and 12%. The “Total Cell Count” value [2] was 135 and 58 and 69, the “Population Apoptotic (%)” value [3] was 94% and 85% and 73% and the “Population Fragmented Nuclei (%)” value [3] was 34% and 37% and 21%. For the same compound, the “Population Healthy Nuclei (%)” value [3] was 20% and 17% and 28%, the “Population Hoechst High Intensity Objects (%)” value [3] was 19% and 17% and 12% and the “Population Membrane Permeable-Phenotype (%)” value [3] was 36% and 16% and 19%. The “Population Mitochondria Different-Phenotype (%)” value [3] was 20% and 25% and 36%, the “Population Normal (%)” value [3] was 80% and 82% and 87% and the “Population Pyknosed Nuclei (%)” value [3] was 45% and 44% and 50%. For the same compound, the “Population Tubulin-Different-Phenotype (%)” value [3] was 32% and 48% and 51%, the “Total Cell Count” value [3] was 153 and 216 and 163 and the “Population Apoptotic (%)” value [4] was 80% and 75% and 41%. For the same compound, the “Population Fragmented Nuclei (%)” value [4] was 39% and 27%, the “Population Healthy Nuclei (%)” value [4] was 25% and 58% and the “Population Membrane Permeable-Phenotype (%)” value [4] was 61% and 54% and 30%. The “Population Mitochondria Different-Phenotype (%)” value [4] was 66% and 54% and 34%, the “Population Mitotic Cells (%)” value [4] was 20% and 25% and 58% and the “Population Normal (%)” value [4] was 89% and 95% and 97%. For the same compound, the “Population Pyknosed Nuclei (%)” value [4] was 39% and 47% and 20%, the “Population Tubulin-Different-Phenotype (%)” value [4] was 55% and 54% and 34% and the “Total Cell Count” value [4] was 89 and 86 and 105. The “Population Apoptotic (%)” value [5] was 58% and 59% and 61%, the “Population Fragmented Nuclei (%)” value [5] was 20% and 24% and 25% and the “Population Healthy Nuclei (%)” value [5] was 39% and 33% and 42%. The “Population Hoechst High Intensity Objects (%)” value [5] was 18% and 10%, the “Population Membrane Permeable-Phenotype (%)” value [5] was 35% and 23% and 20% and the “Population Mitochondria Different-Phenotype (%)” value [5] was 17% and 9% and 18%. The “Population Mitotic Cells (%)” value [5] was 41% and 40% and 38%, the “Population Normal (%)” value [5] was 81% and 89% and the “Population Pyknosed Nuclei (%)” value [5] was 41% and 42% and 31%. The “Population Tubulin-Different-Phenotype (%)” value [5] was 53% and 66% and 52%, the “Total Cell Count” value [5] was 123 and 142 and 153 and the “Population Fragmented Nuclei (%)” value [6] was 12% and 7%. The “Population Healthy Nuclei (%)” value [6] was 78% and 80% and 86%, the “Population Membrane Permeable-Phenotype (%)” value [6] was 7% and 6% and 3% and the “Population Mitochondria Different-Phenotype (%)” value [6] was 20% and 10% and 8%. For the same compound, the “Population Mitotic Cells (%)” value [6] was 87% and 60% and 55%, the “Population Normal (%)” value [6] was 80% and 95% and 96% and the “Population Pyknosed Nuclei (%)” value [6] was 9% and 12% and 6%. The “Population Tubulin-Different-Phenotype (%)” value [6] was 13% and 26% and 14%, the “Total Cell Count” value [6] was 148 and 64 and 84 and the “Population Apoptotic (%)” value [7] was 84% and 87%. For the same compound, the “Population Fragmented Nuclei (%)” value [7] was 31% and 40% and 42%, the “Population Healthy Nuclei (%)” value [7] was 24% and 22% and the “Population Hoechst High Intensity Objects (%)” value [7] was 20% and 15% and 21%. For the same compound, the “Population Membrane Permeable-Phenotype (%)” value [7] was 23% and 21% and 17%, the “Population Mitochondria Different-Phenotype (%)” value [7] was 43% and 48% and 34% and the “Population Mitotic Cells (%)” value [7] was 15% and 12%. The “Population Normal (%)” value [7] was 79% and 84% and 78%, the “Population Pyknosed Nuclei (%)” value [7] was 43% and 36% and 35% and the “Population Tubulin-Different-Phenotype (%)” value [7] was 63% and 53% and 68%. For the same compound, the “Total Cell Count” value [7] was 154 and 214 and 166, the “Population Apoptotic (%)” value [8] was 91% and 94% and 89% and the “Population Fragmented Nuclei (%)” value [8] was 25% and 32% and 19%. For the same compound, the “Population Hoechst High Intensity Objects (%)” value [8] was 9%, the “Population Mitotic Cells (%)” value [8] was 8% and 5% and 10% and the “Population Normal (%)” value [8] was 90%. For the same compound, the “Population Pyknosed Nuclei (%)” value [8] was 49% and 50% and 21%, the “Total Cell Count” value [8] was 98 and 89 and 110 and the “Population Apoptotic (%)” value [9] was 75% and 70%. The “Population Fragmented Nuclei (%)” value [9] was 38% and 39% and 30%, the “Population Healthy Nuclei (%)” value [9] was 46% and 41% and the “Population Hoechst High Intensity Objects (%)” value [9] was 25% and 18%. The “Population Membrane Permeable-Phenotype (%)” value [9] was 32% and 27% and 25%, the “Population Mitochondria Different-Phenotype (%)” value [9] was 8% and 9% and 10% and the “Population Mitotic Cells (%)” value [9] was 25% and 30%. For the same compound, the “Population Normal (%)” value [9] was 74% and 81%, the “Population Pyknosed Nuclei (%)” value [9] was 16% and 19% and 23% and the “Population Tubulin-Different-Phenotype (%)” value [9] was 43% and 48% and 50%. The “Total Cell Count” value [9] was 135 and 127 and 148, the “Population Apoptotic (%)” value [10] was 100% and 60% and the “Population Fragmented Nuclei (%)” value [10] was 19% and 21% and 22%. For the same compound, the “Population Healthy Nuclei (%)” value [10] was 80% and 73% and 75%, the “Population Hoechst High Intensity Objects (%)” value [10] was 8% and 7% and 5% and the “Population Membrane Permeable-Phenotype (%)” value [10] was 20% and 15% and 13%. For the same compound, the “Population Mitochondria Different-Phenotype (%)” value [10] was 3% and 1%, the “Population Normal (%)” value [10] was 91% and 92% and 94% and the “Population Pyknosed Nuclei (%)” value [10] was 0% and 4% and 1%. For the same compound, the “Population Tubulin-Different-Phenotype (%)” value [10] was 39% and 17% and 40%, the “Total Cell Count” value [10] was 131 and 116 and 118 and the “Population Apoptotic (%)” value [11] was 85% and 83% and 92%. For the same compound, the “Population Fragmented Nuclei (%)” value [11] was 41% and 44% and 50%, the “Population Healthy Nuclei (%)” value [11] was 22% and 29% and 25% and the “Population Hoechst High Intensity Objects (%)” value [11] was 20% and 26%. For the same compound, the “Population Membrane Permeable-Phenotype (%)” value [11] was 32% and 23%, the “Population Mitochondria Different-Phenotype (%)” value [11] was 40% and 48% and 30% and the “Population Mitotic Cells (%)” value [11] was 15% and 16% and 7%. For the same compound, the “Population Normal (%)” value [11] was 79% and 73%, the “Population Pyknosed Nuclei (%)” value [11] was 35% and 25% and the “Population Tubulin-Different-Phenotype (%)” value [11] was 48% and 44% and 53%. For the same compound, the “Total Cell Count” value [11] was 141 and 195, the “Population Apoptotic (%)” value [12] was 84% and 100% and 94% and the “Population Fragmented Nuclei (%)” value [12] was 51% and 53%. The “Population Healthy Nuclei (%)” value [12] was 35% and 24% and 30%, the “Population Hoechst High Intensity Objects (%)” value [12] was 16% and 29% and the “Population Membrane Permeable-Phenotype (%)” value [12] was 34% and 14% and 27%. For the same compound, the “Population Mitochondria Different-Phenotype (%)” value [12] was 78% and 85% and 72%, the “Population Mitotic Cells (%)” value [12] was 0% and 5% and the “Population Normal (%)” value [12] was 83% and 70%. The “Population Pyknosed Nuclei (%)” value [12] was 20% and 24% and 15%, the “Population Tubulin-Different-Phenotype (%)” value [12] was 34% and 32% and 54% and the “Total Cell Count” value [12] was 89 and 137 and 153.
